Assay results published in ChEMBL document CHEMBL2046351, “Discovery of cyclic sulfone hydroxyethylamines as potent and selective β-site APP-cleaving enzyme 1 (BACE1) inhibitors: structure-based design and in vivo reduction of amyloid β-peptides” (J Med Chem, 2012).

Tests used:
Cathepsin D = Cathepsin D (Homo sapiens, UniProt P07339); test: Inhibition of human recombinant CatD using Mca-GKPILFFRLK(DNP)-dR-NH2 as substrate after 1 hr by fluorescence analysis
MDR1 (human) [1] = test: Apparent permeability across MDCK cells expressing human MDR1 at 5 uM after 2 hrs by LC-MS analysis; assay type: ADME, cell-based, Canis lupus familiaris; conditions: dog
Outline: (§1)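 MDCK cells retrovirally transduced with human MDR1, seeded on transwells ≥3 days; bidirectional transport at 5 μM, 2 h, 37 °C, LC/MS quantitation. Papp = (dQ/dt)/(A·C0), A 0.11 cm2; ER = Papp B>A / Papp A>B. Means of at least three experiments.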

Beta-secretase 1 = Beta-secretase 1 (Homo sapiens, UniProt P56817)
Chain of Beta-secretase 1 (P56817 whole entry): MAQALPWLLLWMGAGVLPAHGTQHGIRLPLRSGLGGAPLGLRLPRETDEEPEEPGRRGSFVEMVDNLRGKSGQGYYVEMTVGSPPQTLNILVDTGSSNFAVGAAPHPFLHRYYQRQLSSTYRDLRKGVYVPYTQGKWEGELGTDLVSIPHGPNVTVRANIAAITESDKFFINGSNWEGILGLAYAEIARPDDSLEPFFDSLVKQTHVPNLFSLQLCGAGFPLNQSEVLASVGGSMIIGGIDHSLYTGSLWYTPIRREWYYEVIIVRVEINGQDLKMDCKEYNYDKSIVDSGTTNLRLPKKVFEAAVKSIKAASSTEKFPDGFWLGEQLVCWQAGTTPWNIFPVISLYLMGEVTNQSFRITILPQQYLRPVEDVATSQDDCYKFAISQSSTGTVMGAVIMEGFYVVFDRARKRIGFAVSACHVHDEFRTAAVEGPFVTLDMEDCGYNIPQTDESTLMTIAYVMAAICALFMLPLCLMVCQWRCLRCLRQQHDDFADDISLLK

MDR1 (human) [2] = test: Efflux ratio of permeability from basolateral to apical over apical to basolateral side of MDCK cells expressing human MDR1 at 5 uM after 2 hrs by LC/MS analysis; assay type: ADME, cell-based, Canis lupus familiaris; conditions: dog; outline: as §1

Chain of Cathepsin D (P07339 65-162 limits assumed): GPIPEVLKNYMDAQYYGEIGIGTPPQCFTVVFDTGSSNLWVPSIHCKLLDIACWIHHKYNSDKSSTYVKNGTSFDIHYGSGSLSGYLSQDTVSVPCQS
Chain of Cathepsin D (P07339 169-412 limits assumed): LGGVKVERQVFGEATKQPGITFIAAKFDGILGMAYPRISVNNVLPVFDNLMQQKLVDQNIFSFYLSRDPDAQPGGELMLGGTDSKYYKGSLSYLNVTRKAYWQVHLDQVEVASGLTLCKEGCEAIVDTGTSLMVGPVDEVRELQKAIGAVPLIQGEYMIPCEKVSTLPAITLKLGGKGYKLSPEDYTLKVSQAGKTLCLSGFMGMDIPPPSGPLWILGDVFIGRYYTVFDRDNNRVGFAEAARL

CC(C)Oc1cc(C[C@@H]2CS(=O)(=O)C[C@H](NCc3cccc(C(C)(C)C)c3)[C@H]2O)cc(F)c1N
IC50 (Cathepsin D): 2.22 µM
Papp at 2 h, 5 µM (MDR1 (human) [1]): 14 ×10⁻⁶ cm/s
IC50 (Beta-secretase 1): 0.043 µM
efflux ratio at 2 h, 5 µM (MDR1 (human) [2]): 3

CC(C)(C)c1cccc(CN[C@H]2CS(=O)(=O)C[C@@H](Cc3cc(O)c(N)c(F)c3)[C@@H]2O)c1
IC50 (Cathepsin D): 0.54 µM
Papp at 2 h, 5 µM (MDR1 (human) [1]): 14 ×10⁻⁶ cm/s
IC50 (Beta-secretase 1): 0.12 µM
efflux ratio at 2 h, 5 µM (MDR1 (human) [2]): 27

CC(C)(C)c1cccc(CN[C@H]2CS(=O)(=O)C[C@@H](Cc3cc(F)c(N)c(CCC(F)(F)F)c3)[C@@H]2O)c1
IC50 (Cathepsin D): 0.98 µM
Papp at 2 h, 5 µM (MDR1 (human) [1]): 11 ×10⁻⁶ cm/s
IC50 (Beta-secretase 1): 0.13 µM
efflux ratio at 2 h, 5 µM (MDR1 (human) [2]): 3

CC(C)(C)c1cccc(CN[C@H]2CS(=O)(=O)C[C@@H](Cc3cc(F)c4c(c3)C3(CCC3)CN4)[C@@H]2O)c1 (racemic)
IC50 (Cathepsin D): 0.08 µM
Papp at 2 h, 5 µM (MDR1 (human) [1]): 6 ×10⁻⁶ cm/s
IC50 (Beta-secretase 1): 0.56 µM
efflux ratio at 2 h, 5 µM (MDR1 (human) [2]): 3

Nc1c(F)cc(C[C@@H]2CS(=O)(=O)C[C@H](N)[C@H]2O)cc1OC(C(F)(F)F)C(F)(F)F
IC50 (Cathepsin D): > 10 µM
Papp at 2 h, 5 µM (MDR1 (human) [1]): 13 ×10⁻⁶ cm/s
IC50 (Beta-secretase 1): > 10 µM
efflux ratio at 2 h, 5 µM (MDR1 (human) [2]): 17

CC(C)(C)c1cccc(CN[C@H]2CS(=O)(=O)C[C@@H](Cc3cc(F)c(N)c(C[C@H](O)C(F)(F)F)c3)[C@@H]2O)c1
IC50 (Cathepsin D): 1.05 µM
Papp at 2 h, 5 µM (MDR1 (human) [1]): 13 ×10⁻⁶ cm/s

CC(C)(C)c1cccc(CN[C@H]2CS(=O)(=O)C[C@@H](Cc3ccc(N)c(OC(F)(F)F)c3)[C@@H]2O)c1 (racemic)
IC50 (Cathepsin D): 7.99 µM
Papp at 2 h, 5 µM (MDR1 (human) [1]): 15 ×10⁻⁶ cm/s
IC50 (Beta-secretase 1): 0.13 µM
efflux ratio at 2 h, 5 µM (MDR1 (human) [2]): 2

CC(C)(C)c1cccc(CN[C@H]2CS(=O)(=O)C[C@@H](Cc3cc(F)c(N)c(-c4ccco4)c3)[C@@H]2O)c1
IC50 (Cathepsin D): 0.36 µM
Papp at 2 h, 5 µM (MDR1 (human) [1]): 2 ×10⁻⁶ cm/s
IC50 (Beta-secretase 1): 0.079 µM
efflux ratio at 2 h, 5 µM (MDR1 (human) [2]): 2

CC(C)(C)c1cccc(CN[C@H]2CS(=O)(=O)C[C@@H](Cc3cc(F)c(N)c(-c4cc[nH]n4)c3)[C@@H]2O)c1 (racemic)
IC50 (Cathepsin D): 0.6 µM
Papp at 2 h, 5 µM (MDR1 (human) [1]): 20 ×10⁻⁶ cm/s
IC50 (Beta-secretase 1): 0.028 µM
efflux ratio at 2 h, 5 µM (MDR1 (human) [2]): 17

CCCc1n[nH]c2ccc(C[C@@H]3CS(=O)(=O)C[C@H](NCc4cccc(C(C)(C)C)c4)[C@H]3O)cc12 (racemic)
IC50 (Cathepsin D): 1.63 µM
Papp at 2 h, 5 µM (MDR1 (human) [1]): 30 ×10⁻⁶ cm/s
IC50 (Beta-secretase 1): 0.22 µM
efflux ratio at 2 h, 5 µM (MDR1 (human) [2]): 49

CCCOc1cc(CC2CS(=O)(=O)CC(NCc3cccc(C(C)(C)C)c3)[C@H]2O)cc(F)c1N (single isomer, unassigned)
IC50 (Cathepsin D): 2.22 µM
Papp at 2 h, 5 µM (MDR1 (human) [1]): 7 ×10⁻⁶ cm/s
IC50 (Beta-secretase 1): 0.056 µM
efflux ratio at 2 h, 5 µM (MDR1 (human) [2]): 3

CC(C)(C)c1cccc(CN[C@H]2CS(=O)(=O)C[C@@H](Cc3ccc(N)c(OCC(F)(F)F)c3)[C@@H]2O)c1
IC50 (Cathepsin D): 4.37 µM
Papp at 2 h, 5 µM (MDR1 (human) [1]): 23 ×10⁻⁶ cm/s
IC50 (Beta-secretase 1): 0.036 µM
efflux ratio at 2 h, 5 µM (MDR1 (human) [2]): 3

CCc1cc(C[C@@H]2CS(=O)(=O)C[C@H](NCc3cccc(C(C)(C)C)c3)[C@H]2O)cc(F)c1N
IC50 (Cathepsin D): 2 µM
Papp at 2 h, 5 µM (MDR1 (human) [1]): 23 ×10⁻⁶ cm/s
IC50 (Beta-secretase 1): 0.87 µM
efflux ratio at 2 h, 5 µM (MDR1 (human) [2]): 2

CC(C)(C)c1cccc(CN[C@H]2CS(=O)(=O)C[C@@H](Cc3ccc4[nH]ncc4c3)[C@@H]2O)c1 (racemic)
IC50 (Cathepsin D): 3.75 µM
Papp at 2 h, 5 µM (MDR1 (human) [1]): 23 ×10⁻⁶ cm/s
IC50 (Beta-secretase 1): 1.45 µM
efflux ratio at 2 h, 5 µM (MDR1 (human) [2]): 11

CC(F)(F)c1cccc(CN[C@H]2CS(=O)(=O)C[C@@H](Cc3cc(F)c(N)c(Br)c3)[C@@H]2O)c1
IC50 (Cathepsin D): 4.16 µM
Papp at 2 h, 5 µM (MDR1 (human) [1]): 28 ×10⁻⁶ cm/s
efflux ratio at 2 h, 5 µM (MDR1 (human) [2]): 4

COCCOC[C@@H](Oc1cc(C[C@@H]2CS(=O)(=O)C[C@H](NCc3cccc(C(C)(C)C)c3)[C@H]2O)cc(F)c1N)C(F)(F)F
IC50 (Cathepsin D): 0.25 µM
Papp at 2 h, 5 µM (MDR1 (human) [1]): 12 ×10⁻⁶ cm/s

C[C@@H](Oc1cc(C[C@@H]2CS(=O)(=O)C[C@H](NCc3cccc(C(C)(C)C)c3)[C@H]2O)cc(F)c1N)C(F)(F)F
IC50 (Cathepsin D): 0.48 µM
Papp at 2 h, 5 µM (MDR1 (human) [1]): 10 ×10⁻⁶ cm/s
IC50 (Beta-secretase 1): 0.003 µM
efflux ratio at 2 h, 5 µM (MDR1 (human) [2]): 5

CCOC[C@H](Oc1cc(C[C@@H]2CS(=O)(=O)C[C@H](NCc3cccc(C(C)(C)C)c3)[C@H]2O)cc(F)c1N)C(F)(F)F
IC50 (Cathepsin D): 1.23 µM
Papp at 2 h, 5 µM (MDR1 (human) [1]): 8 ×10⁻⁶ cm/s

CC(C)(C)c1cccc(CN[C@H]2CS(=O)(=O)C[C@@H](Cc3cc(F)c(N)c(OC4COC4)c3)[C@@H]2O)c1
IC50 (Cathepsin D): 1.15 µM
Papp at 2 h, 5 µM (MDR1 (human) [1]): 23 ×10⁻⁶ cm/s

CN(C)CC(=O)Nc1ccc(C[C@@H]2CS(=O)(=O)C[C@H](NCc3cccc(C(C)(C)C)c3)[C@H]2O)cc1F
IC50 (Cathepsin D): > 10 µM
Papp at 2 h, 5 µM (MDR1 (human) [1]): 6 ×10⁻⁶ cm/s

COCCOc1cc(C[C@@H]2CS(=O)(=O)C[C@H](NCc3cccc(C(C)(C)C)c3)[C@H]2O)cc(F)c1N
IC50 (Cathepsin D): 3.98 µM
Papp at 2 h, 5 µM (MDR1 (human) [1]): 25 ×10⁻⁶ cm/s

CCc1cc(C[C@@H]2CS(=O)(=O)C[C@H](NCc3cccc(C(C)(C)C)c3)[C@H]2O)cc(F)c1NC(=O)CN(C)C
IC50 (Cathepsin D): > 10 µM
Papp at 2 h, 5 µM (MDR1 (human) [1]): 13 ×10⁻⁶ cm/s

CC(C)(C)O[C@H]1C[C@@H]1CN[C@H]1CS(=O)(=O)C[C@@H](Cc2cc(F)c(N)c(OC(C(F)(F)F)C(F)(F)F)c2)[C@@H]1O (mixture of isomers)
IC50 (Cathepsin D): 3.71 µM
IC50 (Beta-secretase 1): > 10 µM
efflux ratio at 2 h, 5 µM (MDR1 (human) [2]): 4

CC(C)(C)c1cccc(CN[C@H]2CS(=O)(=O)C[C@@H](Cc3cc(F)c(N)c(C4CC4)c3)[C@@H]2O)c1
IC50 (Cathepsin D): 1.74 µM
Papp at 2 h, 5 µM (MDR1 (human) [1]): 16 ×10⁻⁶ cm/s
IC50 (Beta-secretase 1): 0.094 µM
efflux ratio at 2 h, 5 µM (MDR1 (human) [2]): 3

CC(C)(C)c1cccc(CN[C@H]2CS(=O)(=O)C[C@@H](Cc3cc(F)c(N)c(-c4ccoc4)c3)[C@@H]2O)c1
IC50 (Cathepsin D): 0.51 µM
Papp at 2 h, 5 µM (MDR1 (human) [1]): 3 ×10⁻⁶ cm/s
IC50 (Beta-secretase 1): 0.15 µM
efflux ratio at 2 h, 5 µM (MDR1 (human) [2]): 2

CC(C)(C)c1cccc(CN[C@H]2CS(=O)(=O)C[C@@H](Cc3ccc4[nH]cc(CC(F)F)c4c3)[C@@H]2O)c1 (racemic)
IC50 (Cathepsin D): 1.22 µM
Papp at 2 h, 5 µM (MDR1 (human) [1]): 6 ×10⁻⁶ cm/s
efflux ratio at 2 h, 5 µM (MDR1 (human) [2]): 8

CCCOc1cccc(C[C@@H]2CS(=O)(=O)C[C@H](NCc3cccc(C(C)(C)C)c3)[C@H]2O)c1 (relative stereo)
IC50 (Cathepsin D): 0.29 µM
Papp at 2 h, 5 µM (MDR1 (human) [1]): 2 ×10⁻⁶ cm/s
IC50 (Beta-secretase 1): 0.67 µM
efflux ratio at 2 h, 5 µM (MDR1 (human) [2]): 1

CC(C)(C)c1cccc(CN[C@H]2CS(=O)(=O)C[C@@H](Cc3ccc(N)nc3)[C@@H]2O)c1 (racemic)
IC50 (Cathepsin D): > 10 µM
Papp at 2 h, 5 µM (MDR1 (human) [1]): 17.4 ×10⁻⁶ cm/s
IC50 (Beta-secretase 1): 1.62 µM
efflux ratio at 2 h, 5 µM (MDR1 (human) [2]): 16

CC(C)(C)c1cccc(CN[C@H]2CS(=O)(=O)C[C@@H](Cc3cc(F)c4c(c3)C3(CCC(F)(F)CC3)CN4)[C@@H]2O)c1 (racemic)
IC50 (Cathepsin D): 3.53 µM

CC(C)(C)c1cccc(CN[C@H]2CS(=O)(=O)C[C@@H](Cc3ccc4[nH]cc(CC(F)(F)F)c4c3)[C@@H]2O)c1 (racemic)
IC50 (Cathepsin D): 1.49 µM
Papp at 2 h, 5 µM (MDR1 (human) [1]): 2.5 ×10⁻⁶ cm/s
IC50 (Beta-secretase 1): 0.12 µM
efflux ratio at 2 h, 5 µM (MDR1 (human) [2]): 7

CCc1c[nH]c2ccc(C[C@@H]3CS(=O)(=O)C[C@H](NCc4cccc(C(C)(C)C)c4)[C@H]3O)cc12 (racemic)
IC50 (Cathepsin D): 2.48 µM
IC50 (Beta-secretase 1): 0.2 µM

CO[C@@H](Cc1cc(C[C@@H]2CS(=O)(=O)C[C@H](NCc3cccc(C(C)(C)C)c3)[C@H]2O)cc(F)c1N)C(F)(F)F
IC50 (Cathepsin D): 1.14 µM
Papp at 2 h, 5 µM (MDR1 (human) [1]): 9 ×10⁻⁶ cm/s

CCOC[C@@H](Oc1cc(C[C@@H]2CS(=O)(=O)C[C@H](NCc3cccc(C(C)(C)C)c3)[C@H]2O)cc(F)c1N)C(F)(F)F
IC50 (Cathepsin D): 0.23 µM
Papp at 2 h, 5 µM (MDR1 (human) [1]): 11 ×10⁻⁶ cm/s

CC(C)(C)c1cccc(CN[C@H]2CS(=O)(=O)C[C@@H](Cc3ccc4[nH]ccc4c3)[C@@H]2O)c1 (racemic)
IC50 (Cathepsin D): 5.53 µM
Papp at 2 h, 5 µM (MDR1 (human) [1]): 10 ×10⁻⁶ cm/s
IC50 (Beta-secretase 1): 2.75 µM
efflux ratio at 2 h, 5 µM (MDR1 (human) [2]): 3

CC(C)(C)c1cccc(CN[C@H]2CS(=O)(=O)C[C@@H](Cc3cc(F)c(N)c(OC4CCC4)c3)[C@@H]2O)c1
IC50 (Cathepsin D): 0.39 µM
Papp at 2 h, 5 µM (MDR1 (human) [1]): 6 ×10⁻⁶ cm/s
IC50 (Beta-secretase 1): 0.011 µM
efflux ratio at 2 h, 5 µM (MDR1 (human) [2]): 3

CC(C)(C)c1cccc(CN[C@H]2CS(=O)(=O)C[C@@H](Cc3cc(F)c(N)c(OCCC(F)(F)F)c3)[C@@H]2O)c1
IC50 (Cathepsin D): 2.4 µM
Papp at 2 h, 5 µM (MDR1 (human) [1]): 12 ×10⁻⁶ cm/s
IC50 (Beta-secretase 1): 0.075 µM
efflux ratio at 2 h, 5 µM (MDR1 (human) [2]): 4

CC(C)(C)c1cccc(CN[C@H]2CS(=O)(=O)C[C@@H](Cc3cc(F)c(N)c(OCCF)c3)[C@@H]2O)c1
IC50 (Cathepsin D): 2 µM
Papp at 2 h, 5 µM (MDR1 (human) [1]): 26 ×10⁻⁶ cm/s
IC50 (Beta-secretase 1): 0.043 µM
efflux ratio at 2 h, 5 µM (MDR1 (human) [2]): 16
